Assay [1] in a line: Cytotoxicity against human MDA-MB-23 cells by MTT assay. It is filed as functional, cell-based. Background: Formazan colour is commonly taken as a measure of viable cells.
Assay [2] concerns A549. Nature of the assay: Cytotoxicity against human A549 cells by MTT assay. The class given is functional, cell-based.
Assay [3] relates to HepG2. Nature of the assay: Cytotoxicity against human HepG2 cells at 20 ug/mL by MTT assay. It is filed as functional. The following applies: read-out: GI.
Assay [4] has as its system HepG2. Nature of the assay: Cytotoxicity against human HepG2 cells by MTT assay. The class given is functional, cell-based.
The test system of assay [5] is MCF7. The experiment in a line: Cytotoxicity against human MCF7 cells by MTT assay. It is filed as functional, cell-based.
The test system of assay [6] is MCF7. The experiment in a line: Cytotoxicity against human MCF7 cells at 0.5 ug/mL by MTT assay. The class given is functional. The conditions noted are these: read-out: GI.
The nature of assay [7]: Cytotoxicity against human MDA-MB-23 cells at 0.5 ug/mL by MTT assay. The class given is functional. The conditions noted are these: read-out: GI.
Assay [8] deals with HepG2. The experiment in a line: Cytotoxicity against human HepG2 cells at 0.5 ug/mL by MTT assay. The following applies: read-out: GI. It is filed as functional.
The subject of assay [9] is A549. Nature of the assay: Cytotoxicity against human A549 cells at 0.5 ug/mL by MTT assay. The class given is functional. The following applies: read-out: GI.
The subject of assay [10] is MCF7. The experiment in a line: Cytotoxicity against human MCF7 cells at 20 ug/mL by MTT assay. It is filed as functional. The following applies: read-out: GI.
Assay [11] has as its system RAW264.7. Nature of the assay: Inhibition of LPS-induced COX2 expression in mouse RAW264.7 cells at 10 uM by immunoblot analysis relative to control. The class given is functional. The gist of the method: (§1)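 Murine RAW 264.7 macrophages were grown in DMEM with 10% heat-inactivated FBS at 37 °C and 5% CO2. Test agent (10 µM) was added 5 min before LPS (0.01 µg/mL), followed by 16 h incubation. Lysates were cleared at 20000g, and equal protein was run on SDS-PAGE and PVDF. Blots used anti-iNOS or anti-COX-2 (1:1000, 180 min RT), ECL, and a β-actin reprobe. Densitometry was expressed relative to LPS-alone (100%), as mean ± SEM, n = 6.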
(In general: In western blotting, separated proteins are transferred to a membrane and probed.)

Assay [12] has as its system A549. The experiment in a line: Cytotoxicity against human A549 cells at 20 ug/mL by MTT assay. It is filed as functional. The following applies: read-out: GI.
For assay [13], the system named is RAW264.7. The experiment in a line: Inhibition of LPS-induced iNOS expression in mouse RAW264.7 cells at 10 uM by immunoblot analysis relative to control. The class given is functional. The gist of the method: as §1

The structures appear in SMILES notation. The source made the active and inactive calls. No cut-off for these calls is given here.

As to `C/C1=C/C=C(\C(C)C)CC/C(C)=C/C(O)C/C(C)=C/CC1` (stereo unspecified) [GIBBEROSENE G], the IC50 (in assay [1]; with A549 [2]; in the assay on HepG2 [4]; with MCF7 [5]) was over 20 µg/mL in each case. In the assay on HepG2 [3], the inhibition of growth at 20 µg/mL worked out at 23.3%.

On to `CC(=O)O[C@H]1/C=C(C(C)C)\C=C\[C@@](C)(O)CC/C=C(\C)CC[C@@H]2O[C@@]12C` (relative stereo) [GIBBEROSENE D], for which the IC50 (in assay [1]; in the assay with A549 [2]; in the assay on HepG2 [4]; with MCF7 [5]) was over 20 µg/mL in each case.

Consider `CC(=O)O[C@@H]1/C(C)=C/CC/C(C)=C/[C@H](O)C/C(C)=C\C=C(/C(C)C)[C@H]1OC(C)=O` (relative stereo) [GIBBEROSENE F], for which the IC50 (in [1]; in the assay on A549 [2]; in the assay with HepG2 [4]; in the assay with MCF7 [5]) was over 20 µg/mL throughout.

`COc1cccc2c1C(=O)c1c(O)c3c(c(O)c1C2=O)C[C@@](O)(C(=O)CO)C[C@@H]3O[C@H]1C[C@H](N)[C@H](O)[C@H](C)O1` [DOXORUBICIN]: the inhibition of growth at 0.5 µg/mL was 51.6% in the assay with MCF7 [6], 66.6% in assay [7], 66.9% with HepG2 [8] and 73.2% with A549 [9].

As to `C/C1=C\CC[C@]2(C)O[C@H]2/C=C(\C(C)C)C[C@H](O)[C@]2(C)O[C@H]2CC1` (relative stereo) [GIBBEROSENE C], the IC50 (in assay [1]; in the assay with A549 [2]; in the assay with HepG2 [4]; in the assay with MCF7 [5]) was over 20 µg/mL in each case.

For the compound `C/C1=C/C=C(\C(C)C)[C@@H](O)C[C@]2(C)O[C@@H]2CC/C(C)=C/CC1`, the inhibition of growth at 20 µg/mL was 33.4% in the assay with MCF7 [10], 45.5% with HepG2 [3] and 27.2% in the assay with A549 [12]. Also, the COX-2 protein level (% of LPS control) at 10 µM in the assay on RAW264.7 [11] is 54%. The half-inhibitory concentration (IC50) (in assay [1]; with A549 [2]; in the assay on HepG2 [4]; in the assay on MCF7 [5]) was over 20 µg/mL each time. Also, the iNOS protein level (% of LPS control) at 10 µM in the assay on RAW264.7 [13] came out at 76.2%.

As for `CC(=O)O[C@@H]1/C(C)=C/C[C@H](O)/C(C)=C/CC/C(C)=C\C=C(/C(C)C)[C@H]1OC(C)=O` (relative stereo) [GIBBEROSENE E], the inhibition of growth at 20 µg/mL in the assay with MCF7 [10] was 21%; in the assay on HepG2 [3] it was 31.3%; in the assay on A549 [12], 25.8%. Besides, the IC50 (in [1]; with A549 [2]; in the assay on HepG2 [4]; with MCF7 [5]) was over 20 µg/mL in each case.

Consider `CC(=O)O[C@H]1C/C(C(C)C)=C/C=C(/C)CC/C=C(\C)CC[C@@H]2O[C@@]12C` (relative stereo) [GIBBEROSENE B], for which the values for the inhibition of growth at 20 µg/mL with MCF7 [10] and in the assay on HepG2 [3] were 21.5% and 24%, respectively. Moreover, the outcome in the assay with RAW264.7 [11] and in the assay on RAW264.7 [13] was inactive. Also, the IC50 (in assay [1]; in the assay with A549 [2]; with HepG2 [4]; in the assay with MCF7 [5]) was over 20 µg/mL in each case.

Regarding `CC(=O)O[C@H]1C2=C(C(C)C)C=C(O2)[C@@H](C)CC/C=C(\C)CC[C@@H]2O[C@]21C` (relative stereo) [GIBBEROSENE A], the values for the inhibition of growth at 20 µg/mL with MCF7 [10] and in the assay on HepG2 [3] were 41.3% and under 20%, respectively. Moreover, the IC50 (in [1]; with A549 [2]; in the assay on HepG2 [4]; in the assay with MCF7 [5]) was over 20 µg/mL throughout.

The term IC50 denotes the point on the concentration scale where inhibition reaches its midpoint.
